Here are results for 14 compounds from ChEMBL document CHEMBL2203014, “Structure-Based Design of Potent and Selective CK1γ Inhibitors” (ACS Med Chem Lett, 2012).

In series [1] the target is T1, Casein kinase I isoform gamma-2 (Homo sapiens, UniProt P78368).
Series [2] deals with Glycogen synthase kinase-3 beta (Homo sapiens, UniProt P49841).
Series [3] deals with Casein kinase I isoform alpha (Homo sapiens, UniProt P48729). The series can be described thus: Inhibition of CK1-alpha using biotin[long chain]-KKRRRAL{pS}VATLPGL substrate in presence of 8 uM ATP.
Chain of Casein kinase I isoform alpha (P48729 whole entry, canonical isoform): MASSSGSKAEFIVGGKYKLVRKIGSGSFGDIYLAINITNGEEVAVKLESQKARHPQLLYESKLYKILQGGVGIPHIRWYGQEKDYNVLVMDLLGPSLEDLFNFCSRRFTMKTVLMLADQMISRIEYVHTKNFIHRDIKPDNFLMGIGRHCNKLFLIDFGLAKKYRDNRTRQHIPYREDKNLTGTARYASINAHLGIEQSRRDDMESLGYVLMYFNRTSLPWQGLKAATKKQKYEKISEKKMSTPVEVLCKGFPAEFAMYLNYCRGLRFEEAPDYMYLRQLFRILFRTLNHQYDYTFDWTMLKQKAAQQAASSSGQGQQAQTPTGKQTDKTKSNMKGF
Series [4] concerns the target T1, Casein kinase I isoform gamma-2. The series can be described thus: Inhibition of CK1-gamma2 in human RKO cell assessed as inhibition of Wnt3a-induced Wnt signaling treated 1 hr prior to Wnt3a ligand addition measured after 18 to 24 hrs by luciferase reporter gene assay. (In a reporter assay the amount or activity of a reporter protein is the signal.)
The nature of series [5]: Selectivity ratio of IC50 for CK1-alpha to IC50 for CK1-gamma2.
Series [6] addresses Casein kinase I isoform delta (Homo sapiens, UniProt P48730).
Series [7] is described as follows: Selectivity ratio of IC50 for CK1-delta to IC50 for CK1-gamma2.
Series [8] can be described thus: Plasma protein binding in rat. It counts as ADME, cell-free. The note with it: read-out: PPB (converted).
Series [9] can be described thus: Plasma protein binding in mouse. Format: ADME, cell-free. The note with it: read-out: PPB (converted).
Series [10] is described as follows: Intrinsic clearance in rat liver microsomes at 1 uM after 30 mins. The note with it: read-out: CLH. It counts as ADME, Microsome. The method, boiled down:
(§1)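 Liver microsome turnover (human or rat): compound at 1 μM incubated with microsomes for 30 min. Intrinsic clearance reported in μL/(min·mg).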
(Microsomes from liver hold many membrane-bound enzymes, among them those of drug oxidation.)

Series [11] can be described thus: Tmax in […] mouse at 30 mg/kg, po. It counts as ADME, organism-based. Also noted: dose 30 mg/kg, route oral. The note with it: in vivo. In short, it runs like this: (§2)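 Oral PK in male CD1 mice, 3 animals per study, dosed at 30 mg/kg po. Vehicle: 10.0% Pluronic F68 / 30.0% HPBCD / 60.0% water with MSA, pH 2.5. Cmax, t1/2, Tmax and AUC were taken from plasma exposure.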

A short description of series [12]: Plasma concentration in HEK-293 cells xenografted in nude mouse at 50 mg/kg, po after 6 hrs. Also noted: dose 50 mg/kg, route oral. It counts as ADME, organism-based, HEK293. The method, boiled down: (§3)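 Athymic nude mice carried subcutaneous tumors of HEK293 cells constitutively expressing LRP6 with doxycycline-inducible CK1γ. Doxycycline (0.5 mg/mL) was given in drinking water for 24 h to stimulate LRP6 phosphorylation, then compound was dosed orally at 50 mg/kg. Tumor and plasma were collected 6 h post-dose. Tumor phospho-LRP6 was quantified by electrochemiluminescent assay, and plasma total and unbound exposure were determined.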

Series [13] relates to Plasma. The experiment in a line: Unbound concentration in HEK293 cells xenografted in nude mouse at 50 mg/kg, po after 6 hrs. Also noted: dose 50 mg/kg, route oral. It counts as ADME, organism-based. Particulars: in vivo. The method, boiled down: as §3
The nature of series [14]: AUC in […] mouse at 30 mg/kg, po. It counts as ADME, organism-based. Also noted: dose 30 mg/kg, route oral. The note with it: plasma. The method, boiled down: as §2
For series [15], the system named is Mus musculus. The experiment in a line: Inhibition of CK1-gamma-mediated LRP6 phosphorylation in HEK293 cells xenografted in nude mouse at 50 mg/kg, po after 6 hrs by electrochemiluminescent assay. It counts as functional. Particulars: HEK293, 6 h. The method, boiled down:
as §3

Series [16] has as its target T1, Casein kinase I isoform gamma-2. The series can be described thus: Inhibition of human CK1-gamma2 in HEK293 cells assessed as inhibition of doxcycline-induced LRP6 phosphorylation after 2 hrs by electrochemiluminescence analysis. It counts as cell-based.
A short description of series [17]: Intrinsic clearance in human liver microsomes at 1 uM after 30 mins. It counts as ADME, Microsome. Particulars: read-out: CLH. In short, it runs like this:
as §1

Series [18] can be described thus: Half life in […] mouse at 30 mg/kg, po. Format: ADME, organism-based. Also noted: dose 30 mg/kg, route oral. The note with it: in vivo. The method, boiled down:
as §2

Series [19] in a line: Cmax in […] mouse at 30 mg/kg, po. Also noted: dose 30 mg/kg, route oral. The note with it: in vivo. It counts as ADME, organism-based. The method, boiled down: as §2

T1 sequence (P78368 whole entry, canonical isoform): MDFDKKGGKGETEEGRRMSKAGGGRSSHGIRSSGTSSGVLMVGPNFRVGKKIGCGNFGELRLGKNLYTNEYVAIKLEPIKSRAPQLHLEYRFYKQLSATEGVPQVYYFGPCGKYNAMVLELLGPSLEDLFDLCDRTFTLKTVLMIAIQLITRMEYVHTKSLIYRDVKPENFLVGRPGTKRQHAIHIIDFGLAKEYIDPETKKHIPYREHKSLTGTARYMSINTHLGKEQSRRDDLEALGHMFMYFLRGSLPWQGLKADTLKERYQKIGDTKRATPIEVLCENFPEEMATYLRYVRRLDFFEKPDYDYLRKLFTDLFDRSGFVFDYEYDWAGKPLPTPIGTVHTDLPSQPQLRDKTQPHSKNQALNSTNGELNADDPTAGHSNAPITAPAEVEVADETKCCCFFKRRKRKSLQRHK
Chain of Casein kinase I isoform delta (P48730 whole entry, canonical isoform): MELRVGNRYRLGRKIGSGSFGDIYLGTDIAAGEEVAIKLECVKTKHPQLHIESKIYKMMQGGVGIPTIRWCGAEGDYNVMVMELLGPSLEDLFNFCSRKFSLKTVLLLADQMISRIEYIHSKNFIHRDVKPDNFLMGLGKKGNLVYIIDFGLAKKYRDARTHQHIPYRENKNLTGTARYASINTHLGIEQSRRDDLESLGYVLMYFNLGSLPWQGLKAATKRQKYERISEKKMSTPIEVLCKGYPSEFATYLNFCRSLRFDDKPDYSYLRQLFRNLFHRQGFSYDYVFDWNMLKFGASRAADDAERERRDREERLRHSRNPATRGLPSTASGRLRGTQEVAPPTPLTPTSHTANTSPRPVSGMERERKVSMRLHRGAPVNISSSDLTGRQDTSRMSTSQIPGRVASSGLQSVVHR
Chain of Glycogen synthase kinase-3 beta (P49841 whole entry, canonical isoform): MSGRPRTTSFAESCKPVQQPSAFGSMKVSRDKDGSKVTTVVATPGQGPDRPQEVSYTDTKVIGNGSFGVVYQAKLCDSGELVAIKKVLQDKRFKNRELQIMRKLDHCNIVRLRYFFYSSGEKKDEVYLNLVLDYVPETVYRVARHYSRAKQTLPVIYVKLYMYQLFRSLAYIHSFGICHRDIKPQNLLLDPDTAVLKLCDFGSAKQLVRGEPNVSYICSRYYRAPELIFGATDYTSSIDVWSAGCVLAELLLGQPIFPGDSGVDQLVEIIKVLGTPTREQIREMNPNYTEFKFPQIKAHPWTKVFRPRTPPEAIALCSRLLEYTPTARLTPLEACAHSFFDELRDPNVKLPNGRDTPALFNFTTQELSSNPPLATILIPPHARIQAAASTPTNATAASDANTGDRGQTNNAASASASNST

Broadly, the IC50 is the concentration needed to halve the response being measured. In the case of `COc1cnc(CCc2ccc(F)cc2)nc1-c1cc2c([nH]1)CCNC2=O`, the IC50 in series [1] is 17 nM; in series [2], 25.6 µM.

Take `COc1cnc(COc2ccc(F)cc2C)cc1-c1cc2c([nH]1)CCNC2=O`: the IC50 in series [1] is 3 nM; in series [3], 442 nM; in series [4] it was 537 nM; in [6] it was 59 nM; in series [2], 53.3 µM. Besides, the Ratio IC50 in series [5] stood at 147; in series [7], 20.

Turning to `COc1cnc(Nc2ccccc2)nc1-c1cc2c([nH]1)CCNC2=O`, the IC50 turned out to be 8 nM in series [1] and 0.016 µM in series [2].

As to `COc1cnc(COc2ccc(F)cc2F)cc1-c1cc2c([nH]1)CCNC2=O`, the IC50 in series [1] is 3 nM; in [3], 225 nM; in series [4], 394 nM; in series [6], 36 nM; in series [2] it was 4 µM. The Ratio IC50 in series [5] is 75; in [7], 12.

The term Tmax denotes the time from dosing to the highest level. As a reminder, the AUC is concentration integrated over time. One may read the inhibition in vivo as the drop in the measured response relative to a control, in per cent. The half-life is the time needed for the level to fall by half in the phase considered. Lower therefore signals rapid decline. One may read the Cmax as the maximum level reached in the sampled fluid or tissue. With `COc1cnc(COc2ccc(F)c(F)c2)cc1-c1cc2c([nH]1)CCNC2=O`, the fraction unbound in [8] was 0.031; in series [9] it was 0.049. In addition, the microsomal CLint at 1 µM was found to be 46 µL/min/mg in [10] and 59 µL/min/mg in series [17]. Further, the IC50 in series [1] was 5 nM; in series [3], 251 nM; in [4] it was 254 nM; in [16], 200 nM; in [6] it was 40 nM; in series [2], 10.8 µM. Also, the Tmax in series [11] came to 19.8 min. Further, the concentration at 6 h in series [12] was 2700 nM. Further, the Concentration in [13] stood at 0.13 µM. Also, the AUC in series [14] was 15.4 µM·h. In series [15], the inhibition in vivo at 50 mg/kg is 42%. Moreover, the Ratio IC50 in [5] turned out to be 50; in series [7], 8. In series [18], this compound showed a half-life of 162 min. This compound yielded a Cmax in series [19] of 9.72 µM.

In the case of `COc1cnc(OCc2ccc(F)cc2)nc1-c1cc2c([nH]1)CCNC2=O`, the IC50 in series [1] is 80 nM; in series [3], 95 nM; in [6] it was 168 nM; in [2], above 30 µM.

Regarding `COc1cnc(-c2cnc3ccccc3c2)nc1-c1cc2c([nH]1)CCNC2=O`, the IC50 was 8 nM in series [1]; 9 nM in [3]; above 3330 nM in series [4]; 348 nM in series [16]; 68 nM in series [6]; 0.00149 µM in series [2]. The Ratio IC50 in series [5] was 1; in series [7], 8.

For the compound `COc1cnc(/C=C/c2ccc(F)cc2)nc1-c1cc2c([nH]1)CCNC2=O`, the IC50 was determined as 50 nM in series [1] and 1.22 µM in [2].

In the case of `COc1cnc(Oc2ccccc2)nc1-c1cc2c([nH]1)CCNC2=O`, the half-maximal inhibitory concentration (IC50) in series [1] is 853 nM; in series [3], 18500 nM; in series [6], 4860 nM; in series [2], above 62.5 µM.

In [2], `COc1cnc(CCc2ccc(F)cc2)cc1-c1cc2c([nH]1)CCNC2=O` gave an IC50 above 62.5 µM.

In the case of `COc1cnc(COc2ccc(F)cc2)cc1-c1cc2c([nH]1)CCNC2=O`, the results for the IC50 in series [1], in [4] and in [2] were 5 nM, 584 nM and 7.83 µM, respectively.

For the compound `COc1cnc(NCc2ccccc2)nc1-c1cc2c([nH]1)CCNC2=O`, the half-maximal inhibitory concentration (IC50) in series [1] turned out to be 33 nM; in [3], 19 nM; in series [6] it was 22 nM; in series [2], 0.098 µM.

In the case of `COc1cnc(COc2cc(F)c(F)cc2C)cc1-c1cc2c([nH]1)CCNC2=O`, the fraction unbound in [9] is 0.008. In addition, the microsomal CLint at 1 µM in series [10] was 106 µL/min/mg; in series [17], 177 µL/min/mg. Besides, the IC50 is 4 nM in series [1], 44 nM in series [4], 87 nM in series [16] and 38.1 µM in [2]. In addition, the Tmax in series [11] was 70.2 min. The same compound had an AUC in [14] of 2.1 µM·h. Besides, in series [18], the half-life was 84 min. This compound also registered a Cmax in series [19] of 0.56 µM.

In the case of `COc1cnc(COc2ccc(F)cc2)nc1-c1cc2c([nH]1)CCNC2=O`, the IC50 was found to be 24 nM in series [1], 146 nM in series [3], 58 nM in [6] and 1.12 µM in series [2]. For the same compound, in [5], the Ratio IC50 amounted to 6.
